Measurements: ChEMBL document CHEMBL2040845, “Discovery of novel sulfonated small molecules that inhibit vascular tube formation” (Bioorg Med Chem Lett, 2012)
Activity calls are given as the source filed them. The rule behind the calls is not given here.

Columns and labels:
Type in all cases: functional
Bos taurus [1] = organism: Bos taurus; test: Antiangiogenic activity against BLMVEC grown on RGF-BME assessed as inhibition of tube formation at 100 uM after 16 hrs by calcein staining-based microscopy
Method in brief: (§1)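 1×10^5 BLMVEC premixed with test compound in MCDB-131 medium, then added to matrigel in duplicate wells. Wells received 100 μM compound. Controls were untreated wells and sulforaphane. Plates were incubated 16 hrs at 37 °C and cells were imaged by microscopy. Inhibition was scored from network morphology: branching and interconnection of tubes versus dispersed cells or short, unconnected tubes.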

Endothelial cell = test: Antiangiogenic activity against BLMVEC grown on RGF-BME assessed as dispersed endothelial cells at 100 uM after 16 hrs by calcein staining-based microscopy; details: Bos taurus; method in brief: as §1
Bos taurus [2] = organism: Bos taurus; test: Antiangiogenic activity against BLMVEC grown on RGF-BME assessed as formation of small cell clumps at 100 uM after 16 hrs by calcein staining-based microscopy; method in brief: as §1
Bos taurus [3] = organism: Bos taurus; test: Antiangiogenic activity against BLMVEC grown on RGF-BME assessed as inhibition of tube-like network formation at 100 uM after 16 hrs by calcein staining-based microscopy; method in brief: as §1
Bos taurus [4] = organism: Bos taurus; test: Antiangiogenic activity against BLMVEC grown on RGF-BME assessed as inhibition of branching at 100 uM after 16 hrs by calcein staining-based microscopy; method in brief: as §1

C[C@]12CC[C@@H]3c4ccc(OS(=O)(=O)O)cc4CC[C@H]3[C@@H]1CC[C@@H]2O
inhibition (Bos taurus [1]): Active | Activity (Endothelial cell): Active | Activity (Bos taurus [2]): Active | inhibition (Bos taurus [3]): Active

O=c1cc(-c2ccc(OS(=O)(=O)O)cc2)oc2cc(OS(=O)(=O)O)cc(OS(=O)(=O)O)c12
inhibition (Bos taurus [1]): Active | Activity (Endothelial cell): Active | Activity (Bos taurus [2]): Active | inhibition (Bos taurus [3]): Active

O=c1cc(-c2ccc(OS(=O)(=O)O)c(OS(=O)(=O)O)c2)oc2cc(OS(=O)(=O)O)cc(OS(=O)(=O)O)c12
inhibition (Bos taurus [1]): Active | Activity (Endothelial cell): Active | Activity (Bos taurus [2]): Active | inhibition (Bos taurus [3]): Active

O=C(c1cc(OS(=O)(=O)O)c(OS(=O)(=O)O)c(OS(=O)(=O)O)c1)N1CCc2cc(OS(=O)(=O)O)c(OS(=O)(=O)O)cc2C1
inhibition (Bos taurus [1]): inactive | Activity (Endothelial cell): inactive | inhibition (Bos taurus [4]): inactive | Activity (Bos taurus [2]): inactive | inhibition (Bos taurus [3]): inactive

O=c1c(OS(=O)(=O)O)c(-c2ccc(OS(=O)(=O)O)c(OS(=O)(=O)O)c2)oc2cc(OS(=O)(=O)O)ccc12
inhibition (Bos taurus [1]): inactive | Activity (Endothelial cell): inactive | inhibition (Bos taurus [4]): inactive | Activity (Bos taurus [2]): inactive | inhibition (Bos taurus [3]): inactive

O=C(CCc1ccc(OS(=O)(=O)O)cc1)c1c(OS(=O)(=O)O)cc(OS(=O)(=O)O)cc1OS(=O)(=O)O
inhibition (Bos taurus [1]): Active | Activity (Endothelial cell): Active | Activity (Bos taurus [2]): Active | inhibition (Bos taurus [3]): Active

O=c1c(OS(=O)(=O)O)c(-c2ccc(OS(=O)(=O)O)cc2OS(=O)(=O)O)oc2ccc(OS(=O)(=O)O)cc12
inhibition (Bos taurus [1]): inactive | Activity (Endothelial cell): inactive | inhibition (Bos taurus [4]): inactive | Activity (Bos taurus [2]): inactive | inhibition (Bos taurus [3]): inactive

CCOC(=O)[C@@H]1Cc2cc(OS(=O)(=O)O)c(OS(=O)(=O)O)cc2CN1C(=O)c1ccc(OS(=O)(=O)O)c(OS(=O)(=O)O)c1
inhibition (Bos taurus [1]): inactive | Activity (Endothelial cell): inactive | inhibition (Bos taurus [4]): inactive | Activity (Bos taurus [2]): inactive | inhibition (Bos taurus [3]): inactive

O=C1c2c(cc(OS(=O)(=O)O)cc2OS(=O)(=O)O)O[C@@H](c2ccc(OS(=O)(=O)O)c(OS(=O)(=O)O)c2)[C@@H]1OS(=O)(=O)O
inhibition (Bos taurus [1]): inactive | Activity (Endothelial cell): inactive | inhibition (Bos taurus [4]): inactive | Activity (Bos taurus [2]): inactive | inhibition (Bos taurus [3]): inactive

O=c1c(OS(=O)(=O)O)c(-c2ccc(OS(=O)(=O)O)c(OS(=O)(=O)O)c2)oc2cc(OS(=O)(=O)O)cc(OS(=O)(=O)O)c12
inhibition (Bos taurus [1]): inactive | Activity (Endothelial cell): inactive | inhibition (Bos taurus [4]): inactive | Activity (Bos taurus [2]): inactive | inhibition (Bos taurus [3]): inactive

O=C1c2c(cc(OS(=O)(=O)O)cc2OS(=O)(=O)O)O[C@@H](c2ccc(OS(=O)(=O)O)c(OS(=O)(=O)O)c2)[C@H]1OS(=O)(=O)O
inhibition (Bos taurus [1]): inactive | Activity (Endothelial cell): inactive | inhibition (Bos taurus [4]): inactive | Activity (Bos taurus [2]): inactive | inhibition (Bos taurus [3]): inactive

O=c1c(OS(=O)(=O)O)c(-c2ccccc2OS(=O)(=O)O)oc2ccccc12
inhibition (Bos taurus [1]): Active | Activity (Endothelial cell): Active | Activity (Bos taurus [2]): Active | inhibition (Bos taurus [3]): Active

O=C(c1ccc(OS(=O)(=O)O)c(OS(=O)(=O)O)c1)N1CCc2cc(OS(=O)(=O)O)c(OS(=O)(=O)O)cc2C1
inhibition (Bos taurus [1]): inactive | Activity (Endothelial cell): inactive | inhibition (Bos taurus [4]): inactive | Activity (Bos taurus [2]): inactive | inhibition (Bos taurus [3]): inactive

CCOC(=O)[C@@H]1Cc2cc(OS(=O)(=O)O)c(OS(=O)(=O)O)cc2CN1C(=O)c1cc(OS(=O)(=O)O)c(OS(=O)(=O)O)c(OS(=O)(=O)O)c1
inhibition (Bos taurus [1]): inactive | Activity (Endothelial cell): inactive | inhibition (Bos taurus [4]): inactive | Activity (Bos taurus [2]): inactive | inhibition (Bos taurus [3]): inactive
